Reference: the M2OR odorant receptor database
Where a chain is given by its changes, count along the chain named.

What was measured:
Settings in all cases: stereoisomer not certain
[1] = target: T1, OR6C65 (Homo sapiens) (UniProt A6NJZ3)
T1 sequence (whole entry): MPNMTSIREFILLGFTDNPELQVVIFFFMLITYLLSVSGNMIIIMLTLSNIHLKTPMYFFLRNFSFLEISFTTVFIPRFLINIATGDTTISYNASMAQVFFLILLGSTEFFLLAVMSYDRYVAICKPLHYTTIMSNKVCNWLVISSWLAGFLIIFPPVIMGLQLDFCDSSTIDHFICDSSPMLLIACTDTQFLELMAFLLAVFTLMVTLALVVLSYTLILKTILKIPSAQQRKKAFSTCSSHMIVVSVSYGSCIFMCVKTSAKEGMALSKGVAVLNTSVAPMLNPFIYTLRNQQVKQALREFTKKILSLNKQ
Outline: (§1)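 Whether a receptor–molecule pair is responsive (active) rests on the original authors' judgment that its measured signal was statistically different from baseline. Pairs without that judgment are non-responsive (inactive). Sources used varied assay methods, commonly transient luciferase assays in mammalian cell lines.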

[2] = target: T2, OR6C68 (Homo sapiens) (UniProt A6NDL8)
T2 sequence (whole entry): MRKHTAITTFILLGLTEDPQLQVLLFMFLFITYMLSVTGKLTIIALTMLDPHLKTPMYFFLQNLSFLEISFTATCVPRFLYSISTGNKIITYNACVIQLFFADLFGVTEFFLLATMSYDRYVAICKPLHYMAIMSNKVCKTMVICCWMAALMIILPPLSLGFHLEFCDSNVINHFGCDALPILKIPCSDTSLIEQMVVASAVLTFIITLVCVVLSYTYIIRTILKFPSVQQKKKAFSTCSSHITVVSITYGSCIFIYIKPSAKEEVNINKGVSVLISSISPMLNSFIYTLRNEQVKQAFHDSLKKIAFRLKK
Outline: as §1

[3] = target: T3, OR6C70 (Homo sapiens) (UniProt A6NIJ9)
T3 sequence (whole entry): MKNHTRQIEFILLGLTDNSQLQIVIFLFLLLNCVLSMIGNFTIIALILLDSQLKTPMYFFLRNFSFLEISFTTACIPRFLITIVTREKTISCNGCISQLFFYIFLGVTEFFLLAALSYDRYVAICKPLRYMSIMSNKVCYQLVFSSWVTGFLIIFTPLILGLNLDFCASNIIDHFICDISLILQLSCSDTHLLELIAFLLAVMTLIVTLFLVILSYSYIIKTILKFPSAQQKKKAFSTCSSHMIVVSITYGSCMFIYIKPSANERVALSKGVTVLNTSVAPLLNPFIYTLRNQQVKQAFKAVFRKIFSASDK
Outline: as §1

[4] = target: T4, OR6C74 (Homo sapiens) (UniProt A6NCV1)
T4 sequence (whole entry): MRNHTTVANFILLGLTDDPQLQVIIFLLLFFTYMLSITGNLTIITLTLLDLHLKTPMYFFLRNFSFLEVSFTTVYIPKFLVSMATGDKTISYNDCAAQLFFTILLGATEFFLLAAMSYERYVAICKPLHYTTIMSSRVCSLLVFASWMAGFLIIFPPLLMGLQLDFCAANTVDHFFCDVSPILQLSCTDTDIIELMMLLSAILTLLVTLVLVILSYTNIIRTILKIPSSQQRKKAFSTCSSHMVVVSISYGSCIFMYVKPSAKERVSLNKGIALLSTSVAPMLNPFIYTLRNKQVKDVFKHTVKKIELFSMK
Outline: as §1

[5] = target: T5, OR6C75 (Homo sapiens) (UniProt A6NL08)
T5 sequence (whole entry): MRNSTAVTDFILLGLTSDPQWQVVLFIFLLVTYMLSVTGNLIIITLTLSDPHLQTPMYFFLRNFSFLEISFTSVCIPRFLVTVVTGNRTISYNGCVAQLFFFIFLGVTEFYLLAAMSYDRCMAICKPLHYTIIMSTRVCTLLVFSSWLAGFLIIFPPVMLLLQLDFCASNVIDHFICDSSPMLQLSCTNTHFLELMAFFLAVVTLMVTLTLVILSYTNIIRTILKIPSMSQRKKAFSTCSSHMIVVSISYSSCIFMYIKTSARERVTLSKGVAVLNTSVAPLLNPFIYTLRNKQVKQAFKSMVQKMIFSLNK
Outline: as §1

[6] = target: T6, OR6C76 (Homo sapiens) (UniProt A6NM76)
T6 sequence (whole entry): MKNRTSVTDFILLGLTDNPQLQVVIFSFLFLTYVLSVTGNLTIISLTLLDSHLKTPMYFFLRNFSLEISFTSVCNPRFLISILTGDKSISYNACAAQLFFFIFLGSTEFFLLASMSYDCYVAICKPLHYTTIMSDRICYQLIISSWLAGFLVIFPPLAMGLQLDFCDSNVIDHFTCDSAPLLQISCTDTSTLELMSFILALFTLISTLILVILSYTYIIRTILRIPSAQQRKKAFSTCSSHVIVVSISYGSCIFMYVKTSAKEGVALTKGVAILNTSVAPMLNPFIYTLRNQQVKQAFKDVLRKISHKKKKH
Outline: as §1

[7] = target: T7, OR6F1 (Homo sapiens) (UniProt Q8NGZ6)
T7 sequence (whole entry): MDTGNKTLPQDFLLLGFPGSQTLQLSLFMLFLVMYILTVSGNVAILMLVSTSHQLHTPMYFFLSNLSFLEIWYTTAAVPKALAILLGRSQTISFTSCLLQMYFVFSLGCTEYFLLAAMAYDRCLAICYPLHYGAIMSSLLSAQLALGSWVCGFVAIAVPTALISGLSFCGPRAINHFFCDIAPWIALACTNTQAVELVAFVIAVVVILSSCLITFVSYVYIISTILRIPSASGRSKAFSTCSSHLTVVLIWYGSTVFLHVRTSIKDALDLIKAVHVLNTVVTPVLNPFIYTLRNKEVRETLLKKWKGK
Outline: as §1

[8] = target: T8, OR6J1 (Homo sapiens) (UniProt Q8NGC5)
T8 sequence (whole entry): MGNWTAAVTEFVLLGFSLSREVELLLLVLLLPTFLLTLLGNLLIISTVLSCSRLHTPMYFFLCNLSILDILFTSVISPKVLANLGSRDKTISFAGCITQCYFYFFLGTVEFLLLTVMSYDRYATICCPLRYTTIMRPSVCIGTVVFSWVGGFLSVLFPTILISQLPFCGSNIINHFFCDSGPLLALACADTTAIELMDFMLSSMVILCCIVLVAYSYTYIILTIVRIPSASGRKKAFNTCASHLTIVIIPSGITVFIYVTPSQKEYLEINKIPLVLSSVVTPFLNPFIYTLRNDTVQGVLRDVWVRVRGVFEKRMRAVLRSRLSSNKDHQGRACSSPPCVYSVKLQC
Outline: as §1

[9] = target: T9, OR6K2 (Homo sapiens) (UniProt Q8NGY2)
T9 sequence (whole entry): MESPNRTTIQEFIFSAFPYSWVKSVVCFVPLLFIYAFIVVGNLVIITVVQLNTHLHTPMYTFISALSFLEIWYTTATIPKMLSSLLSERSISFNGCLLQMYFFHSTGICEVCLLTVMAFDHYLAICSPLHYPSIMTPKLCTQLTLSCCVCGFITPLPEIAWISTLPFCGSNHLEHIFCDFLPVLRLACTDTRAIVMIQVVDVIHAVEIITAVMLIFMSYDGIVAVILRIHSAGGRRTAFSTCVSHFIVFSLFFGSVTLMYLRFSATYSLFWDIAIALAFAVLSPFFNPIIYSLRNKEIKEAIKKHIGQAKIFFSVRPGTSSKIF
Outline: as §1

[10] = target: T10, OR6K3 (Homo sapiens) (UniProt Q8NGY3)
T10 sequence (whole entry): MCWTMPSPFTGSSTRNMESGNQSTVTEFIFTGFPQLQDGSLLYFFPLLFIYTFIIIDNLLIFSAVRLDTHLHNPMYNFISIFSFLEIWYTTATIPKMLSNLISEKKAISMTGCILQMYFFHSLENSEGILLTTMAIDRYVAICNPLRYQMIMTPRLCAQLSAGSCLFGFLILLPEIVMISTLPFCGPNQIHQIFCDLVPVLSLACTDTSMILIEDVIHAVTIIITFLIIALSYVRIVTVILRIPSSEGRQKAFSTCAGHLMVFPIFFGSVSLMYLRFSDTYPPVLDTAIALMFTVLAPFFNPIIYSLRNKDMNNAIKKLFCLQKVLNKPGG
Outline: as §1

[11] = target: T11, OR6K6 (Homo sapiens) (UniProt Q8NGW6)
T11 sequence (whole entry): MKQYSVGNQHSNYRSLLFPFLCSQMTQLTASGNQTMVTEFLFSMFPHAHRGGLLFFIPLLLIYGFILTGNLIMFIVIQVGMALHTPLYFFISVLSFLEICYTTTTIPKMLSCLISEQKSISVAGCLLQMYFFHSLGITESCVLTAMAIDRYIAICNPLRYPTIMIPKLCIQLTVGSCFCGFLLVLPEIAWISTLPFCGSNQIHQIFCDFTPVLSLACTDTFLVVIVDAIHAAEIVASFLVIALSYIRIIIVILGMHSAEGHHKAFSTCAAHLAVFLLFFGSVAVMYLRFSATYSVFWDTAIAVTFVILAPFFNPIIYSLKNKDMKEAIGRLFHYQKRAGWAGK
Outline: as §1

[12] = target: T12, OR6M1 (Homo sapiens) (UniProt Q8NGM8)
T12 sequence (whole entry): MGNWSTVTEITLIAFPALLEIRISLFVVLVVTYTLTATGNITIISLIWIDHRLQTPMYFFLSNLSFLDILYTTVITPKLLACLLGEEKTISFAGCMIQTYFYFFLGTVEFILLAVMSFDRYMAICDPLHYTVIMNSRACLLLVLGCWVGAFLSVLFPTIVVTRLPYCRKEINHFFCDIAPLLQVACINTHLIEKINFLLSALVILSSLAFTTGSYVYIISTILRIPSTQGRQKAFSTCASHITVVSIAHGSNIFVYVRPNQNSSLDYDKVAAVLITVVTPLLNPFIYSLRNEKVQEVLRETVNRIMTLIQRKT
Outline: as §1

[13] = target: T13, OR6N1 (Homo sapiens) (UniProt Q8NGY5)
T13 sequence (whole entry): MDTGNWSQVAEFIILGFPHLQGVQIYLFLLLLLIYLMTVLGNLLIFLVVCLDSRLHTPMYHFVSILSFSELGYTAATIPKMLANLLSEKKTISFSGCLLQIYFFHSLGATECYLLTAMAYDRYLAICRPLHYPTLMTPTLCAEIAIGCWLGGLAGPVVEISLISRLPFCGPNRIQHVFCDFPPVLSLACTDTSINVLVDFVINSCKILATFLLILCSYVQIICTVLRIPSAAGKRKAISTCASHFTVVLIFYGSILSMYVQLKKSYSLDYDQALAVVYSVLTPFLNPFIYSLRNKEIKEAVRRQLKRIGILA
Outline: as §1

[14] = target: T14, OR6N2 (Homo sapiens) (UniProt Q8NGY6)
T14 sequence (whole entry): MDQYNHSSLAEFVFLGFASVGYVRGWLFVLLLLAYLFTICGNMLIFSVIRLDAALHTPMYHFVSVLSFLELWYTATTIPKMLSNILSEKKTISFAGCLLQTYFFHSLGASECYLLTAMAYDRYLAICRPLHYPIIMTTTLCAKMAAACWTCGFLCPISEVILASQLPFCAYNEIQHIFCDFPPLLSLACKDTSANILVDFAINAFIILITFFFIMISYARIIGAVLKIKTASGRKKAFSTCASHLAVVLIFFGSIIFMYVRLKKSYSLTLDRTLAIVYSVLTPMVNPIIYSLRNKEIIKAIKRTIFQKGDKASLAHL
Outline: as §1

[15] = target: T15, OR6P1 (Homo sapiens) (UniProt Q8NGX9)
T15 sequence (whole entry): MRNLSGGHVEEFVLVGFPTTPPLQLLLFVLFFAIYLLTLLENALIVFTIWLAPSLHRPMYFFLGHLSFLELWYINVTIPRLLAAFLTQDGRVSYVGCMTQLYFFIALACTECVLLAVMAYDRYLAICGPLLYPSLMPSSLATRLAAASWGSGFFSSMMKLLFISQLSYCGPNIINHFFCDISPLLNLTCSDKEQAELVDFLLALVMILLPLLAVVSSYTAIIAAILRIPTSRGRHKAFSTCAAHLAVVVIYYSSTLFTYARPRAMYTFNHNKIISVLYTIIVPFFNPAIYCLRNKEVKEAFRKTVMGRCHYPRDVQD
Outline: as §1

[16] = target: T16, OR6Q1 (Homo sapiens) (UniProt Q8NGQ2)
T16 sequence (whole entry): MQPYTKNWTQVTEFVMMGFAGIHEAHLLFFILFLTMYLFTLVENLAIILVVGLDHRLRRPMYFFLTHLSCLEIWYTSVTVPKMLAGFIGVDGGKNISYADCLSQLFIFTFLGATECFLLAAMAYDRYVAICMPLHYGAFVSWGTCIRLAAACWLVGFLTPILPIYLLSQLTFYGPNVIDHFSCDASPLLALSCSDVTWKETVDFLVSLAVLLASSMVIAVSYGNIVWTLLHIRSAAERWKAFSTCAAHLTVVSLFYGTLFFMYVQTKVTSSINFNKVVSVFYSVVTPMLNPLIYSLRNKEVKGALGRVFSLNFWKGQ
Outline: as §1

[17] = target: T17, OR6J1 (Homo sapiens) (UniProt Q8NGC5); remark: listed apart in the source
T17 sequence (whole entry): T8 sequence (whole entry) with P250S
Outline: as §1

[18] = tested on: T18, OR6K3
T18 sequence (whole entry): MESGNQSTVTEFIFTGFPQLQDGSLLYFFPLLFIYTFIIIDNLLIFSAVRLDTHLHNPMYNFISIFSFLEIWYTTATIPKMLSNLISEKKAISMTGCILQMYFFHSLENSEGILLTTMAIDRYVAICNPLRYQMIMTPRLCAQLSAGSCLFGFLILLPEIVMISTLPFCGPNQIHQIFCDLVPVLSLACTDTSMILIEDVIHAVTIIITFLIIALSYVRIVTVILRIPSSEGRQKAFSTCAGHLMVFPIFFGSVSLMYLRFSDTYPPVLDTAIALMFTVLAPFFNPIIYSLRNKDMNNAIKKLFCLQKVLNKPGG
Outline: as §1

[19] = tested on: T19, OR6M1 R224C
T19 sequence (whole entry): T12 sequence (whole entry) with R224C
Outline: as §1

[20] = tested on: T20, OR6M1 T276K
T20 sequence (whole entry): T12 sequence (whole entry) with T276K
Outline: as §1

Measured: odorant receptor agonist call;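 note: active if original authors judged signal statistically different from baseline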

CCC(S)C(C)CO (stereo unspecified)
not listed: [17] | [18] | [19] | [20]
inactive: all other assays above

CCC1OC(C)=C(O)C1=O (stereo unspecified)
not listed: [8] | [10]
inactive: all other assays above

CC(CO)CS (stereo unspecified)
not listed: [17] | [18] | [19] | [20]
inactive: all other assays above

CCCCCC(=O)C(C)C(C)=O (stereo unspecified)
not listed: [17] | [18] | [19] | [20]
inactive: all other assays above
